Test results reported in article PMC5132079 (Clinical Pharmacology in Drug Development, 2016).
Entries after “also recorded” stand apart in the source; their conditions may differ. Like-named read-outs stand apart in the source and are kept apart here.

Tests used:
cardiac repolarization = conditions: prior studies; cited from earlier work
[1] = cited from earlier work
[2] = system: unrestrained male monkeys; conditions: nonclinical study, cited from earlier work
[3] = Plasma cabotegravir pharmacokinetics after third dose; format: in vivo; conditions: human, po, 150 mg; for AUC(0-t) / Tmax: oral 150 mg every 12 hours × 3 doses; for Tmax: median (range)
Method in brief: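 Healthy adults took oral test compound 150 mg (5 × 30-mg tablets) every 12 h for 3 doses, fasting ≥6 h before and 4 h after the third dose. Plasma was sampled predose and 0.5–24 h after the day-2 dose. Samples were protein-precipitated and run on HPLC-MS/MS (TurboIonSpray, MRM), range 25–25 000 ng/mL. Noncompartmental analysis gave Cmax, Tmax, AUC0–12 and AUC0–24.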

[4] = monkeys, 1000 mg/kg; nonclinical study; cited from earlier work
HIV-1 = conditions: oral cabotegravir, early clinical studies; cited from earlier work
UGT1A1, UGT1A9 = conditions: to inactive glucuronide metabolites; cited from earlier work
hERG channel = conditions: 5.28 μM [2.14 μg/mL]; HEK 293 cells; nonclinical studies; cited from earlier work
[5] = single dose 150 mg; ref unpublished data; cited from earlier work
[6] = system: QTcF interval in healthy subjects; assay: Thorough QT study, continuous Holter monitoring, time-matched ΔΔQTcF; format: in vivo, human; conditions: for time of maximum effect of ΔΔQTcF: after dosing on day 2
Method in brief: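 3-period crossover: test compound 150 mg orally every 12 h ×3, placebo, or single 400-mg fluoroquinolone positive control; ≥21-day washouts. Continuous 12-lead 1000-Hz Holter; day −1 24-h baseline. Triplicate ECGs extracted 0.5–24 h after day-2 dose, lead II, blinded central reader; QT Fridericia-corrected; time-matched placebo-subtracted change (ΔΔQTcF) by repeated-measures ANCOVA with 90% CIs; concentration relation via linear mixed-effects model.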

[7] = Drug exposure in monkey cardiovascular study; format: in vivo; conditions: 1000 mg/kg in monkeys vs 150 mg every 12 hours × 3 doses in humans
[8] = Previous single-dose cabotegravir 150 mg pharmacokinetic study; format: in vivo, human
[9] = cited from earlier work; remark: listed apart in the source
[10] = system: QTcF in clinical study subjects; conditions: 8 phase 1/2a studies, n = 245 subjects, cited from earlier work
[11] = system: UGT and cytochrome P450 (CYP) enzymes; conditions: in vitro; cited from earlier work
healthy subjects = assay: Safety assessments; format: in vivo, human; conditions: for Alanine aminotransferase increased / Any adverse event / Blood creatine phosphokinase increased / Dermatitis contact / Headache / Nausea: safety population
Method in brief: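 Healthy adults aged 18–55 were crossed over between test compound (150 mg every 12 h ×3), placebo and a positive control, with ≥21-day washouts. Monitoring ran throughout and covered adverse events, laboratory tests, vital signs and physical examinations. Semisupine 12-lead safety ECGs were taken at 0, 3, 12 and 15 h on day 1, at 0 and 3 h on day 2, and at 24 h on day 3. Summaries were descriptive.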

QTc in healthy subjects = conditions: randomized, placebo-controlled study of 20 healthy subjects; cited from earlier work
[12] = single dose 1000 mg/kg, within the first 2 hours of dosing
[13] = cabotegravir 150 mg every 12 hours × 3 doses
[14] = linear mixed-effects PK/pharmacodynamic model
[15] = supratherapeutic dose, 150 mg every 12 hours × 3 doses
[16] = single dose 150 mg, extrapolation from 30-mg data
[17] = 150 mg every 12 hours × 3 doses

For `C[C@@H]1CCO[C@H]2Cn3cc(C(=O)NCc4ccc(F)cc4F)c(=O)c(O)c3C(=O)N12` [dolutegravir], the “effect on cardiac repolarization” value (cardiac repolarization) is given as “do not affect cardiac repolarization”.

In the case of `C[C@H]1CO[C@@H]2Cn3cc(C(=O)NCc4ccc(F)cc4F)c(=O)c(O)c3C(=O)N12` [Cabotegravir], the “dose proportionality of pharmacokinetics” value ([1]; 10 to 60 mg, previous work) is given as “dose‐proportional manner from 10 to 30 mg, but in a less than proportional manner from 30 to 60 mg”, the plasma half-life ([1]; oral cabotegravir) is given as 40 h and the “dose proportionality of AUC(0–t), Cmax, Cτ, and Cmin” value ([1]; repeated administration for 14 days) is given as “Dose‐proportional increases”. The “ECG waveform or interval changes” value ([2]; single dose 1000 mg/kg) was “no electrocardiogram (ECG) waveform or interval changes”, the “transient increase in heart rate” value [2, 12] was ~20% and the “transient increase in mean arterial pressure” value [2, 12] was ~6%. The cardiovascular effects ([2]; single doses of 8 and 25 mg/kg) was “no effects”, the AUC(0-t) ([3]; both, AUC0–12, geometric mean (CV,%) [90%CI], all subjects (n = 40)) was 217 µg·h/mL and the AUC(0-t) ([3]; both, AUC0–24, geometric mean (CV,%) [90%CI], all subjects (n = 40)) was 386 µg·h/mL. The Tmax ([3]; both, all subjects (n = 40)) was ~2 h, the Cmax ([3]; female) was 25100 ng/mL and the AUC(0-t) ([3]; female, AUC0–12, geometric mean (CV,%) [90%CI], women (n = 9)) was 234 µg·h/mL. For the same molecule, the AUC(0-t) ([3]; female, AUC0–24, geometric mean (CV,%) [90%CI], women (n = 9)) was 409 µg·h/mL, the Tmax ([3]; female, women (n = 9)) was 2 h and the Cmax ([3]; male) was 21900 ng/mL. For the same molecule, the AUC(0-t) ([3]; male, AUC0–12, geometric mean (CV,%) [90%CI], men (n = 31)) was 213 µg·h/mL, the AUC(0-t) ([3]; male, AUC0–24, geometric mean (CV,%) [90%CI], men (n = 31)) was 380 µg·h/mL and the Tmax ([3]; male, men (n = 31)) was 2 h. The Cmax [4] was 67000 ng/mL, the antiretroviral activity (HIV-1) was “potent antiretroviral activity” and the tolerability (HIV-1) was “generally well tolerated”. The metabolic pathway (UGT1A1, UGT1A9) was “metabolized via UDP‐glucuronosyltransferase (UGT) 1A1, with a secondary contribution from UGT1A9”, the “effects on hERG channel tail current” value (hERG channel) was “no different than those observed with vehicle” and the “geometric mean Cmax” value [5] was 10400 ng/mL. For the same molecule, the “geometric mean plasma AUC0–∞” value [5] was 418 µg·h/mL, the “median time to Cmax (Tmax)” value [5] was 2.5 h and the “time of maximum effect of ΔΔQTcF” value [6] was 8 h. The “point estimate for ΔΔQTcF at any point” value [6, 13] was ≤ 5 milliseconds, the “subjects with QTcF value > 450 milliseconds” value [6, 13] was “not associated with any instances” and the “subjects with changes from baseline in QTcF of >30 milliseconds” value [6, 13] was “none of the subjects”. The “ΔΔQTcF, mean ± SE” value ([6]; cabotegravir 150 mg every 12 hours × 3 doses minus placebo, 1 h) was -0.37 ± 1.74 ms, the “ΔΔQTcF, mean ± SE” value ([6]; cabotegravir 150 mg every 12 hours × 3 doses minus placebo, 2 h) was 0.44 ± 1.83 ms and the “ΔΔQTcF, mean ± SE” value ([6]; cabotegravir 150 mg every 12 hours × 3 doses minus placebo, 3 h) was -0.62 ± 1.69 ms. For the same molecule, the “ΔΔQTcF, mean ± SE” value ([6]; cabotegravir 150 mg every 12 hours × 3 doses minus placebo, 4 h) was -0.37 ± 1.53 ms, the “ΔΔQTcF, mean ± SE” value ([6]; cabotegravir 150 mg every 12 hours × 3 doses minus placebo, 6.5 h) was 0.50 ± 1.63 ms and the “ΔΔQTcF, mean ± SE” value ([6]; cabotegravir 150 mg every 12 hours × 3 doses minus placebo, 12 h) was -0.34 ± 1.66 ms. The “ΔΔQTcF, mean ± SE” value ([6]; cabotegravir 150 mg every 12 hours × 3 doses minus placebo, 24 h) was 1.13 ± 2.05 ms, the “upper limits of 2-sided 90% confidence intervals for ΔΔQTcF” value ([6]; cabotegravir 150 mg every 12 hours × 3 doses, all time points) was < 10 milliseconds and the “subjects with QTcF value > 450 milliseconds” value ([6]; cabotegravir 150 mg every 12 hours × 3 doses, listed as cabotegravir) was “No subject”. For the same molecule, the “mean estimated intercept, ΔΔQTcF vs time-matched cabotegravir concentration” value [6, 14] was 1.382 milliseconds, the “relationship between cabotegravir plasma concentrations and ΔΔQTcF” value [6, 14] was “no relationship; also recorded: no discernable concentration effect” and the “effect on cardiac repolarization” value [6, 15] was “no effect on cardiac repolarization”. For the same molecule, the “drug exposure (Cmax) in monkeys relative to present study” value [7] was 3 fold, the “geometric mean Cmax higher than after repeat 30 mg once daily” value ([8]; single dose 150 mg vs 30 mg once daily in HIV-infected subjects) was 39% and the “predicted AUC0–∞” value [8, 16] was 870 µg·h/mL. The “predicted Cmax” value [8, 16] was 21200 ng/mL, the “Cmax at steady state” value ([9]; clinically therapeutic dose 30 mg once daily) was 7500 ng/mL and the Cmax ([9]; repeat administration of 30 mg once daily in HIV-infected subjects) was 7490 ng/mL. For the same molecule, the “overall mean difference in QTcF change from baseline between cabotegravir and placebo” value ([10]; 2540 postdose ECGs) was “–2.9 milliseconds”, the “subjects with QTcF ≥ 480 milliseconds or change from baseline in QTcF of >60 milliseconds” value [10] was “no subject” and the “inhibition or induction of UGT and cytochrome P450 (CYP) enzymes” value [11] was “has not been shown to inhibit or induce”. For the same molecule, the “clinical laboratory values, vital signs, or safety ECG results” value (healthy subjects; [17]) was “No clinically significant trends”, the “serious or grade 3 or 4 adverse events” value (healthy subjects; [17]) was “no serious or grade 3 or 4 adverse events” and the Alanine aminotransferase increased (healthy subjects; cabotegravir 150 mg (n = 40)) was 1 (3) n (%). For the same molecule, the Any adverse event (healthy subjects; cabotegravir 150 mg (n = 40)) was 13 (33) n (%), the “Blood creatine phosphokinase increased” value (healthy subjects; cabotegravir 150 mg (n = 40)) was 0 n (%) and the Dermatitis contact (healthy subjects; cabotegravir 150 mg (n = 40)) was 6 (15) n (%). The Headache (healthy subjects; cabotegravir 150 mg (n = 40)) was 1 (3) n (%), the Nausea (healthy subjects; cabotegravir 150 mg (n = 40)) was 0 n (%) and the Dermatitis contact (healthy subjects; cabotegravir 150 mg (n = 40), listed as cabotegravir) was 6 n (%). The tolerability (healthy subjects; [15]) was “well tolerated”.

For `COc1c(N2C[C@@H]3CCCN[C@@H]3C2)c(F)cc2c(=O)c(C(=O)O)cn(C3CC3)c12` [Moxifloxacin, moxifloxacin, reference compound], the “time of maximum effect of ΔΔQTcF” value [6] was 8 h, the “ΔΔQTcF, mean ± SE” value ([6]; moxifloxacin 400 mg single dose minus placebo, 0.5 h) was 5.40 ± 2.05 ms and the “ΔΔQTcF, mean ± SE” value ([6]; moxifloxacin 400 mg single dose minus placebo, 1 h) was 8.75 ± 1.79 ms. The “ΔΔQTcF, mean ± SE” value ([6]; moxifloxacin 400 mg single dose minus placebo, 2 h) was 11.67 ± 1.88 ms, the “ΔΔQTcF, mean ± SE” value ([6]; moxifloxacin 400 mg single dose minus placebo, 3 h) was 10.49 ± 1.73 ms and the “ΔΔQTcF, mean ± SE” value ([6]; moxifloxacin 400 mg single dose minus placebo, 4 h) was 11.81 ± 1.57 ms. The “ΔΔQTcF, mean ± SE” value ([6]; moxifloxacin 400 mg single dose minus placebo, 6.5 h) was 10.08 ± 1.68 ms, the “ΔΔQTcF, mean ± SE” value ([6]; moxifloxacin 400 mg single dose minus placebo, 8 h (maximum observed)) was 13.03 ± 1.63 ms and the “ΔΔQTcF, mean ± SE” value ([6]; moxifloxacin 400 mg single dose minus placebo, 12 h) was 7.79 ± 1.69 ms. The “ΔΔQTcF, mean ± SE” value ([6]; moxifloxacin 400 mg single dose minus placebo, 24 h) was 6.53 ± 2.10 ms, the “lower limit of the 90%CI for ΔΔQTcF” value ([6]; moxifloxacin 400 mg, at several times) was > 5 millisecond and the “time of first peak of placebo-adjusted QTcF change from baseline” value (QTc in healthy subjects) was 4 h. The “time of second increase in QTc” value (QTc in healthy subjects) was 8 h, the Alanine aminotransferase increased (healthy subjects; moxifloxacin 400 mg (n = 36)) was 0 n (%) and the Any adverse event (healthy subjects; moxifloxacin 400 mg (n = 36)) was 12 (33) n (%). The “Blood creatine phosphokinase increased” value (healthy subjects; moxifloxacin 400 mg (n = 36)) was 1 (3) n (%), the Dermatitis contact (healthy subjects; moxifloxacin 400 mg (n = 36)) was 2 (6) n (%) and the Headache (healthy subjects; moxifloxacin 400 mg (n = 36)) was 2 (6) n (%). The Nausea (healthy subjects; moxifloxacin 400 mg (n = 36)) was 2 (6) n (%) and the Dermatitis contact (healthy subjects; moxifloxacin 400 mg (n = 36), listed as moxifloxacin) was 2 n (%).
